The source of these data is ChEMBL document CHEMBL4715754, “Slowing down fat digestion and absorption by an oxadiazolone inhibitor targeting selectively gastric lipolysis” (2016).

Experiment [1] deals with Rattus norvegicus. Briefly: Inhibition of lipolysis in mesenteric lymph duct-cannulated Wistar rat model assessed as decrease in intestinal lipid absorption at 5.3 mg/kg supplemented with olive oil emulsion and measured after 24 hrs relative to control. Format: functional. Details: scale not given: the % may be the effect or the level left. In outline: (§1)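 Male Wistar rats (8 weeks, 300-350 g), fat-free diet 24 h, mesenteric lymph duct cannulated under ketamine/xylazine. Given 0.8 mL olive oil emulsion (530 mg fatty acids) premixed with inhibitor at 5.3 mg/kg by mouth, then 0.5 mL water. Lymph collected over 24 h; total fatty acids by GC-FID of methyl esters. 7 rats per group; one-way ANOVA with Fisher's test.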

Experiment [2] has as its system Rattus norvegicus. Briefly: Inhibition of lipolysis in mesenteric lymph duct-cannulated Wistar rat model assessed as Tmax for maximum fatty acid concentration at 5.3 mg/kg supplemented with olive oil emulsion and measured after 24 hrs (reference value: 6 hrs). It counts as functional, organism-based. Summed up:
as §1

For experiment [3], the system named is Rattus norvegicus. Nature of the experiment: Inhibition of lipolysis in mesenteric lymph duct-cannulated Wistar rat model assessed as decrease in intestinal lipid absorption at 5.3 mg/kg supplemented with olive oil emulsion and measured after 6 hrs relative to control. Also noted: scale not given: the % may be the effect or the level left. It counts as functional. Summed up: as §1

The target of experiment [4] is T1, Pancreatic triacylglycerol lipase (Sus scrofa) (UniProt P00591).
T1 sequence (whole entry): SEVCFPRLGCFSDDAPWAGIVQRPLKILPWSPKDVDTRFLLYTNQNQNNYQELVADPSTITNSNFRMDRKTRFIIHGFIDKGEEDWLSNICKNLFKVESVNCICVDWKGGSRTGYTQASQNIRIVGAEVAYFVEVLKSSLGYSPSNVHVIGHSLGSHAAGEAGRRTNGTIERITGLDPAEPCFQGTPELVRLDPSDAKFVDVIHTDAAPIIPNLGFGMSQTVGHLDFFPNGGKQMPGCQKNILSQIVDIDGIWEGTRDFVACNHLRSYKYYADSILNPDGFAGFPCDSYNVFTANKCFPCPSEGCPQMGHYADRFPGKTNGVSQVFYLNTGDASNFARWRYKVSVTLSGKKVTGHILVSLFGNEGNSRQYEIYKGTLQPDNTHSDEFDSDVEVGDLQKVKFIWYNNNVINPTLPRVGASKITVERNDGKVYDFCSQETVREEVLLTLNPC
Briefly: Inhibition of porcine pancreatic lipase at 400:1 molar excess compound concentration preincubated for 30 mins at 25 degreeC relative to control. Summed up: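 Pancreatic lipase from human pancreatic juice (54 µg/mL HPL stock) or porcine pancreatic extract (32 µg/mL PPL stock) was held in 10 mM MES pH 7.0, 150 mM NaCl. It was pre-incubated with inhibitor from DMSO stock for 30 min at 25 °C with 4 mM NaTDC at varied molar excess. Residual activity was read by pH-stat on tributyrin at 37 °C, pH 8.0, with 2 mM CaCl₂ and 4 mM NaTDC. x_I50 was taken from residual activity; DMSO-only controls were run.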

Experiment [5] deals with T2, Gastric triacylglycerol lipase (Canis lupus familiaris) (UniProt P80035).
T2 sequence (whole entry): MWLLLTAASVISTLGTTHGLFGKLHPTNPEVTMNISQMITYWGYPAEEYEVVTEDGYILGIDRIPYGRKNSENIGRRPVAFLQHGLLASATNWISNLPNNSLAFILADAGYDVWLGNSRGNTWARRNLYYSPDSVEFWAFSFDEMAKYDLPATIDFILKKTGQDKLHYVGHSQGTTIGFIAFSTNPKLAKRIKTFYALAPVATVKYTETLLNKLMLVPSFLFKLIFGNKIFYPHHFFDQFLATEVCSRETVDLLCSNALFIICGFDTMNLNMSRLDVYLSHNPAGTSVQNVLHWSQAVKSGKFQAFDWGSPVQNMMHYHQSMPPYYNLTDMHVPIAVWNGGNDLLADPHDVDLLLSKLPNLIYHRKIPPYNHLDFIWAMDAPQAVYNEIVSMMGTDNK
Nature of the experiment: Inhibition of recombinant dog gastric lipase preincubated for 1 hr at 25 degreeC.

For experiment [6], the species on record is Homo sapiens. Briefly: Inhibition of human pancreatic carboxylesterase assessed as residual activity by measuring half-inactivation time at 4:1 molar excess compound concentration preincubated for 1 hr at 25 degreeC. Summed up: (§2)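 Enzyme pre-incubated with inhibitor (DMSO stock) at fixed molar excess for 1 h at 25 °C without substrate: hCEH x_I=4 (1 mM NaTDC assay), RLL and DGL x_I=20 with 4 mM NaTDC, GPLRP2 x_I=2 with 2 mM NaTDC. Residual activity sampled at intervals by pH-stat on tributyrin emulsion at 37 °C; t1/2 taken at 50% residual activity. DMSO-only controls; at least triplicate.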

Experiment [7] has as its target T3, Gastric triacylglycerol lipase (Rattus norvegicus) (UniProt P04634).
T3 sequence (whole entry): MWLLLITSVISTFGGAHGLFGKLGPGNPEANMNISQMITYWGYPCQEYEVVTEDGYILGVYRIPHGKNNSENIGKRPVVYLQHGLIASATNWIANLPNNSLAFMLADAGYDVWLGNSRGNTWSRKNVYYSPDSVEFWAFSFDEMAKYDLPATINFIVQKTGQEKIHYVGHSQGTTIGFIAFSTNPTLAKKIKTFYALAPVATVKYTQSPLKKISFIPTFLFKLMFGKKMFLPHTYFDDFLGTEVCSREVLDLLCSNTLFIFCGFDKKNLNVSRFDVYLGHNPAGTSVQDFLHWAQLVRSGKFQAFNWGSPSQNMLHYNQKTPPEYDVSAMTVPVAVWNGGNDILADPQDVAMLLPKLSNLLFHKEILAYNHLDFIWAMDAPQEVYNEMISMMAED
Briefly: Inhibition of rat lingual lipase assessed as residual activity by measuring half-inactivation time at 20:1 molar excess compound concentration preincubated for 1 hr at 25 degreeC. In outline:
as §2

Experiment [8] deals with T4, Pancreatic lipase-related protein 2 (Cavia porcellus) (UniProt P81139).
T4 sequence (whole entry): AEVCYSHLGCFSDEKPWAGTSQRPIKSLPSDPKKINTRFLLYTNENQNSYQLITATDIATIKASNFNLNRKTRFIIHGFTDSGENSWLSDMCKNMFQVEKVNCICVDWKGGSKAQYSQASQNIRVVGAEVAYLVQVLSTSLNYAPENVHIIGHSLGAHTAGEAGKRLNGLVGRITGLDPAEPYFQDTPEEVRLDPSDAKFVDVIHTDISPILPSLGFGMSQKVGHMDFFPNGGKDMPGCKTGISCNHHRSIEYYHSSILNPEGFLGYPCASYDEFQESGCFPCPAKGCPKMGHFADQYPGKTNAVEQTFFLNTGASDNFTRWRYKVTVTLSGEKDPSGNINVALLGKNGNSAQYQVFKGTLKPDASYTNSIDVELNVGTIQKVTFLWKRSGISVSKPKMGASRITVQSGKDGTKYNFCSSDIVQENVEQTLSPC
Briefly: Inhibition of recombinant guinea pig PL-RP2 expressed in Aspergillus oryzae preincubated for 30 mins at 25 degreeC.

The species named for experiment [9] is Homo sapiens. Briefly: Inhibition of human pancreatic carboxylesterase at 20:1 molar excess compound concentration preincubated for 30 mins at 25 degreeC relative to control. In outline: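 hCEH (1 mg/mL in 10 mM MES pH 6.5, 150 mM NaCl) pre-incubated 30 min at 25 °C with inhibitor from DMSO stock at various molar excesses, no substrate. Residual activity by pH-stat on tributyrin emulsion at 37 °C in 1 mM Tris-HCl pH 8.0, 100 mM NaCl, 5 mM CaCl2, 1 mM NaTDC. Relative to DMSO-only control; at least triplicate.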

Regarding `CCCCCCCCCCC[C@@H](C[C@@H]1OC(=O)[C@H]1CCCCCC)OC(=O)[C@@H](CC(C)C)NC=O`, the Activity in experiment [1] is recorded as -70.9%; in experiment [3], -37.4%. The Tmax in experiment [2] amounted to 360 min. Further, the inhibition in experiment [4] was 93.1%. In experiment [5], the XI50 stood at 5.6 molar excess. Besides, the results for the T1/2 in experiment [6] and in experiment [7] were 0.52 min and 0.39 min, respectively.

On to `O=c1oc(OCCOCc2ccccc2)nn1-c1cccc(Oc2ccccc2)c1`, for which the Activity is -24% in [1] and -9.1% in experiment [3]. Further, in [2], the Tmax worked out at 300 min. Also, the XI50 in experiment [8] was 0.64 molar excess; in [5], 0.5 molar excess. The inhibition in experiment [4] was determined as 13.2%; in [9], 71.5%. The T1/2 in [6] was determined as 1.31 min; in experiment [7] it was 4.95 min.
